Results from ChEMBL document CHEMBL1821722, “Design, synthesis and biological evaluation of novel desmuramyldipeptide analogs” (Eur J Med Chem, 2011).
The source made the active and inactive calls. No cut-off for these calls is given here.

Assays:
THP-1 [1] = test: Toxicity in human THP1 cells assessed TNF-alpha release at 20.2 uM after 24 hrs by sandwich ELISA; assay type: cell-based; settings: thp-1, 24 h
Summary of the method: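 THP-1 in supplemented RPMI 1640 co-incubated 24 h with 20.2 µM compound and 1 ng/ml LPS, DMSO ≤0.2%. TNF-α release expressed as % of the LPS-only response, mean ± SD of 6 samples, Mann-Whitney U test.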

PBMC [2] = test: Cytotoxicity against human PBMC assessed as LDH release at 20.2 uM; assay type: cell-based
THP-1 [3] = test: Immunomodulatory effect in human THP1 cells assessed as increase in LPS-induced TNF-alpha release at 20.2 uM after 24 hrs by sandwich ELISA relative to LPS; assay type: functional
Summary of the method: (§1)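 THP-1 cells at 10⁶ cells/ml in RPMI 1640 with 10% heat-inactivated FCS. Co-incubated 24 h with compound (0.2–200 µM) plus E. coli 0127:B8 LPS 1 ng/ml, DMSO vehicle ≤0.2% final. TNF-α in supernatant expressed as % of LPS-induced release, mean ± SD of 6 samples.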

THP-1 [4] = test: Cytotoxicity against human THP1 cells assessed as LDH release at 20.2 uM; assay type: cell-based; settings: thp-1, 20.2 µM
Summary of the method: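 LDH leakage into the medium used as the cytotoxicity read-out, taken at the highest concentration tested.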

PBMC [5] = test: Immunomodulatory effect in human PBMC cells assessed as increase in LPS-induced TNFalpha release at 20.2 uM after 18 hrs by flow cytometry analysis relative to LPS; assay type: functional
Summary of the method: (§2)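 Human PBMC isolated from healthy-donor buffy coats on a Ficoll-Paque gradient. Cultured in RPMI 1640 with 10% heat-inactivated FCS, 2 mM L-glutamine and 50 µM 2-mercaptoethanol. 0.5 × 10⁶ cells exposed to 20.2 µM compound plus 10 ng/ml LPS, DMSO ≤0.1%, for 18 h at 37 °C in 5% CO₂. Supernatant cytokines measured by flow cytometric bead assay. Values are % of LPS alone, mean ± SD of 4 samples, two donors.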

PBMC [6] = test: Immunomodulatory effect in human PBMC cells assessed as decrease in LPS-induced IL-10 release at 20.2 uM after 18 hrs by flow cytometry analysis relative to LPS; assay type: functional; set-up: scale not given: the % may be the effect or the level left; summary of the method: as §2
PBMC [7] = test: Immunomodulatory effect in human PBMC cells assessed as decrease in LPS-induced IL-8a release at 20.2 uM after 18 hrs by flow cytometry analysis relative to LPS; assay type: functional; set-up: scale not given: the % may be the effect or the level left; summary of the method: as §2
PBMC [8] = test: Immunomodulatory effect in human PBMC cells assessed as decrease in LPS-induced IL-6 release at 20.2 uM after 18 hrs by flow cytometry analysis relative to LPS; assay type: functional; set-up: scale not given: the % may be the effect or the level left; summary of the method: as §2
PBMC [9] = test: Immunostimulatory effect in human PBMC cells assessed as increase in […]/ionomycin-induce IL1-beta release at 20.2 uM after 18 hrs by flow cytometry analysis relative to PMA and ionomycin; assay type: functional
Summary of the method: (§3)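 PBMC prepared from donor buffy coat on Ficoll-Paque and kept in supplemented RPMI 1640. Cells (0.5 × 10⁶) given 20.2 µM compound with PMA 3.33 ng/ml and ionomycin 500 nM (final) for 18 h at 37 °C, 5% CO₂. Supernatant IL-1β, IL-6, IL-8, IL-10 and TNF-α read by flow cytometry. Expressed relative to PMA/ionomycin alone, mean ± SD of 4 samples, two donors.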

PBMC [10] = test: Immunostimulatory effect in human PBMC cells assessed as increase in […]/ionomycin-induce IL-10 release at 20.2 uM after 18 hrs by flow cytometry analysis relative to PMA and ionomycin; assay type: functional; summary of the method: as §3
PBMC [11] = test: Immunostimulatory effect in human PBMC cells assessed as increase in […]/ionomycin-induce TNFalpha release at 20.2 uM after 18 hrs by flow cytometry analysis relative to PMA and ionomycin; assay type: functional; summary of the method: as §3
PBMC [12] = test: Immunostimulatory effect in human PBMC cells assessed as increase in […]/ionomycin-induce IL-8a release at 20.2 uM after 18 hrs by flow cytometry analysis relative to PMA and ionomycin; assay type: functional; summary of the method: as §3
PBMC [13] = test: Immunostimulatory effect in human PBMC cells assessed as increase in […]/ionomycin-induce IL-6 release at 20.2 uM after 18 hrs by flow cytometry analysis relative to PMA and ionomycin; assay type: functional; summary of the method: as §3
PBMC [14] = test: Immunomodulatory effect in human PBMC cells assessed as LPS-induced IL1-beta release at 20.2 uM after 18 hrs by flow cytometry analysis relative to LPS; assay type: functional; summary of the method: as §2
PBMC [15] = test: Immunomodulatory effect in human PBMC cells assessed as increase in LPS-induced IL-10 release at 20.2 uM after 18 hrs by flow cytometry analysis relative to LPS; assay type: functional; summary of the method: as §2
PBMC [16] = test: Immunomodulatory effect in human PBMC cells assessed as increase in LPS-induced IL-6 release at 20.2 uM after 18 hrs by flow cytometry analysis relative to LPS; assay type: functional; summary of the method: as §2
PBMC [17] = test: Immunomodulatory effect in human PBMC cells assessed as increase in LPS-induced IL-8a release at 20.2 uM after 18 hrs by flow cytometry analysis relative to LPS; assay type: functional; summary of the method: as §2
THP-1 [18] = test: Immunomodulatory effect in human THP1 cells assessed as increase in LPS-induced TNF-alpha release at 2 uM after 24 hrs by sandwich ELISA relative to LPS; assay type: functional; summary of the method: as §1
THP-1 [19] = test: Immunomodulatory effect in human THP1 cells assessed as increase in LPS-induced TNF-alpha release after 24 hrs by sandwich ELISA relative to LPS; assay type: functional, cell-based; summary of the method: as §1
THP-1 [20] = test: Immunomodulatory effect in human THP1 cells assessed as increase in LPS-induced TNF-alpha release at 200 uM after 24 hrs by sandwich ELISA relative to LPS; assay type: functional; summary of the method: as §1
THP-1 [21] = test: Immunomodulatory effect in human THP1 cells assessed as increase in LPS-induced TNF-alpha release at 0.2 uM after 24 hrs by sandwich ELISA relative to LPS; assay type: functional; summary of the method: as §1
PBMC [22] = test: Immunomodulatory effect in human PBMC cells assessed as increase in LPS-induced TNF-alpha release at 20.2 uM after 24 hrs by sandwich ELISA; assay type: functional, cell-based

SMILES | Activity (THP-1 [1]) | Activity (PBMC [2]) | Activity (THP-1 [3]) [%] | Activity (THP-1 [4]) | Activity (PBMC [5]) [%] | Activity (PBMC [9]) [%] | Activity (PBMC [10]) [%] | Activity (PBMC [11]) [%] | Activity (PBMC [12]) [%] | Activity (PBMC [13]) [%] | Activity (PBMC [14]) [%] | Activity (PBMC [15]) [%] | Activity (PBMC [16]) [%] | Activity (PBMC [17]) [%] | further results
C[C@@H](NC(=O)CCCCN1C(=O)c2ccccc2S1(=O)=O)C(=O)N[C@H](CCC(=O)O)C(N)=O | Non-toxic | Non-toxic | 115.3 | Non-toxic | – | – | – | – | – | – | – | – | – | – | –
C[C@H](NC(=O)CCNC(=O)c1cc2ccccc2[nH]1)c1noc(CCC(=O)O)n1 | Non-toxic | Non-toxic | 113.4 | Non-toxic | – | – | – | – | – | – | – | – | – | – | –
C[C@H](NC(=O)COCCN1C(=O)c2ccccc2S1(=O)=O)C(=O)N[C@H](CCC(=O)O)C(=O)O | Non-toxic | Non-toxic | 117 | Non-toxic | 104 | 112 | 116 | 124 | 104 | 91 | 85 | – | – | – | Activity (PBMC [6]): 65.5%; Activity (PBMC [7]): 89.5%; Activity (PBMC [8]): 86%
CCOC(=O)CC[C@@H](NC(=O)[C@H](C)NC(=O)C1=C2c3ccccc3S(=O)(=O)N2CCC1)C(N)=O | Non-toxic | Non-toxic | 122 | Non-toxic | 122.5 | 406 | 82.5 | 142 | 134 | 139.5 | 95 | 105.5 | 120 | 94.5 | –
CCCCOC(=O)[C@@H](CCC(N)=O)NC(=O)[C@H](C)NC(=O)[C@@H](C)O[C@H]1[C@H](O)[C@@H](CO)OC(O)[C@@H]1NC(C)=O (stereo partly drawn) [MURABUTIDE] | Non-toxic | Non-toxic | 182.6 | Non-toxic | 696.5 | 2964.5 | 158.5 | 332.5 | 152 | 439.5 | 416.5 | 559 | 594.5 | 107 | –
C[C@H](NC(=O)C1=C2c3ccccc3S(=O)(=O)N2CCC1)C(=O)N[C@H](CCC(=O)O)C(N)=O | Non-toxic | Non-toxic | 120.2 | Non-toxic | 115 | 88 | 88.5 | 105.5 | 103 | 74 | 94 | 94 | 103.5 | 98.5 | Activity (THP-1 [18]): 92.5%; Activity (THP-1 [19]): Dose-dependent effect; Activity (THP-1 [20]): 204.3%; Activity (THP-1 [21]): 90.3%
C[C@H](NC(=O)C1CCCN2C1c1ccccc1S2(=O)=O)C(=O)N[C@H](CCC(=O)O)C(=O)O (stereo partly drawn) | Non-toxic | Non-toxic | 110.5 | Non-toxic | – | – | – | – | – | – | – | – | – | – | –
C[C@H](NC(=O)CCCCN1C(=O)c2ccccc2S1(=O)=O)C(=O)N[C@H](CCC(=O)O)C(N)=O | Non-toxic | Non-toxic | 114 | Non-toxic | 108.5 | 91.5 | 84.5 | 96 | 103 | 81 | 106 | 98 | 109 | 97.5 | –
CC(=O)N[C@@H]1[C@@H](O[C@H](C)C(=O)N[C@@H](C)C(=O)N[C@@H](CCC(=O)O)C(N)=O)[C@H](O)[C@@H](CO)O[C@H]1O | – | – | – | – | – | – | – | – | – | – | – | – | – | – | Activity (PBMC [22]): Active
C[C@H](NC(=O)C1=C2c3ccccc3S(=O)(=O)N2CCC1)C(=O)N[C@H](CCC(=O)O)C(=O)O | Non-toxic | Non-toxic | 113.3 | Non-toxic | – | – | – | – | – | – | – | – | – | – | –
C[C@H](NC(=O)CCCCN1C(=O)c2ccccc2S1(=O)=O)C(=O)N[C@@H](CCC(=O)O)C(N)=O | Non-toxic | Non-toxic | 119.3 | Non-toxic | – | – | – | – | – | – | – | – | – | – | –
C[C@@H](NC(=O)CCCCN1C(=O)c2ccccc2S1(=O)=O)C(=O)N[C@@H](CCC(=O)O)C(N)=O | Non-toxic | Non-toxic | 91 | Non-toxic | – | – | – | – | – | – | – | – | – | – | –
C[C@H](NC(=O)COCCN1C(=O)c2ccccc2S1(=O)=O)C(=O)N[C@H](CCC(=O)O)C(N)=O | Non-toxic | Non-toxic | 114.3 | Non-toxic | 104.5 | 122 | 89.5 | 83.5 | 110.5 | 63.5 | 95.5 | 84.5 | 95.5 | – | Activity (PBMC [7]): 96.5%
